Test results from ChEMBL document CHEMBL2169805, “The discovery of CCR3/H1 dual antagonists with reduced hERG risk” (Bioorg Med Chem Lett, 2012).
≈ marks a conversion by molar mass, not a printed value.

Columns and labels:
[1] = biological target: T1, C-C chemokine receptor type 3 (Homo sapiens, UniProt P51677); test: Binding affinity to human CCR3 receptor expressed in CHOK1 cells by radioligand displacement assay; format: cell-based, CHO-K1
T1 sequence (P51677 whole entry): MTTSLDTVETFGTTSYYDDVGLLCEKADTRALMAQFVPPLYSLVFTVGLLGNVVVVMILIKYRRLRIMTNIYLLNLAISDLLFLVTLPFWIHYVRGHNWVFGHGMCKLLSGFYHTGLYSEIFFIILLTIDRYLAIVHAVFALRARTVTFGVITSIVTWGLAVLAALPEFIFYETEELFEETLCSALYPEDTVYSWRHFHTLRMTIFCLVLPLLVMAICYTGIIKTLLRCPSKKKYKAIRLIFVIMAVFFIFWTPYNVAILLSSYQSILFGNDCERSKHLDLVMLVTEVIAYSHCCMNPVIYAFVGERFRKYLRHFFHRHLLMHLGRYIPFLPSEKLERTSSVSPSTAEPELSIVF

Histamine H1 receptor = Histamine H1 receptor (Homo sapiens, UniProt P35367); test: Displacement of [3H]pyrilamine from human H1 receptor expressed in CHOK1 cells; format: cell-based, CHO-K1
Histamine H1 receptor, sequence (P35367 whole entry): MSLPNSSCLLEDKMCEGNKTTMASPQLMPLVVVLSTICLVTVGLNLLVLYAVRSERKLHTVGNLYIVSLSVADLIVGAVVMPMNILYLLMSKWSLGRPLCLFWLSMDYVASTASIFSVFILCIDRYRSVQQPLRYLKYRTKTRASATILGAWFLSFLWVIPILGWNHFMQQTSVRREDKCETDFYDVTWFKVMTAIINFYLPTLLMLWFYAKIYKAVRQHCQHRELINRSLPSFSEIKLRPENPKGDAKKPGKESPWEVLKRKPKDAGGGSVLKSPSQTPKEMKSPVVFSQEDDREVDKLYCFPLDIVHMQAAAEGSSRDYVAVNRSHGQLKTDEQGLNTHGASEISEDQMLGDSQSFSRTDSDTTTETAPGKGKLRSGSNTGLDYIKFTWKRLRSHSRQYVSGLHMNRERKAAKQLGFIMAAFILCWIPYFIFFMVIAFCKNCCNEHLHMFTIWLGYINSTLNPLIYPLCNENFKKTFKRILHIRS

hERG (KCNH2) = hERG (KCNH2) (Homo sapiens, UniProt Q12809); test: Inhibition of human ERG expressed in HEK293 cells at 10 uM by electrophysiological ion flux assay; format: cell-based; conditions: HEK293 cells expressing human ERG
hERG (KCNH2), sequence (Q12809 whole entry): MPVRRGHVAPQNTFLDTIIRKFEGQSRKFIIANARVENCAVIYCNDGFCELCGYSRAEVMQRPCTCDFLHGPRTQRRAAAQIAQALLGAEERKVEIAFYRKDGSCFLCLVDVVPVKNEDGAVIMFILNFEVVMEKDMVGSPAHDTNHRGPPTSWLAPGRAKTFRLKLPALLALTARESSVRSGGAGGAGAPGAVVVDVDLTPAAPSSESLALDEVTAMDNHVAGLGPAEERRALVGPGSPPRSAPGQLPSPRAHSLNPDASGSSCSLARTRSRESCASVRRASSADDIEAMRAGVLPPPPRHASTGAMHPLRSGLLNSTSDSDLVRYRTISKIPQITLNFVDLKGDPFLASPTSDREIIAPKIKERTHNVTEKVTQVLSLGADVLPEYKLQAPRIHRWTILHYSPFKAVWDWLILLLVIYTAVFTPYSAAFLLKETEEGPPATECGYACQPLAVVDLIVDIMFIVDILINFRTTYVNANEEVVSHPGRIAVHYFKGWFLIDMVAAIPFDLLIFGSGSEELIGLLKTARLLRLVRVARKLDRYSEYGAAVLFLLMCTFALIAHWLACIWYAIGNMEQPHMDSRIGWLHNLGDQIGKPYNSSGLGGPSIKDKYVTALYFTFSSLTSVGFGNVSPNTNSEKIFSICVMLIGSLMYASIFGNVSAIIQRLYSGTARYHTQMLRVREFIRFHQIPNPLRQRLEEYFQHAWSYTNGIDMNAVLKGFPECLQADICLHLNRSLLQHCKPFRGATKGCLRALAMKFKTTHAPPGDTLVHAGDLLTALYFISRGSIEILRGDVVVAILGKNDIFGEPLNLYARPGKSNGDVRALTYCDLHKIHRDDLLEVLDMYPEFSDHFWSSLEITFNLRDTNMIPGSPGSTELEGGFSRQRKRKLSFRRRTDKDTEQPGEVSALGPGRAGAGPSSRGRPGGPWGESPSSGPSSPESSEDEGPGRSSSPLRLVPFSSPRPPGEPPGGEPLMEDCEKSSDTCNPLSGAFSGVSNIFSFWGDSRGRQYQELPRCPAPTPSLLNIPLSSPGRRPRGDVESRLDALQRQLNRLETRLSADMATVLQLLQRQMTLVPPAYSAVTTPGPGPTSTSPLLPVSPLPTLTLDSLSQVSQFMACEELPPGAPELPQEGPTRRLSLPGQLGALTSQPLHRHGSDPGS

[2] = Oral bioavailability in Sprague-Dawley rat at 1 mg/kg administered using 0.1%tween-1%CMC as vehicle; format: ADME, organism-based; conditions: in vivo
[3] = biological target: T2, Voltage-gated inwardly rectifying potassium channel KCNH2 (Homo sapiens, UniProt Q12809)
T2 sequence (Q12809 whole entry): as above

[4] = Volume of distribution at steady state in Sprague-Dawley rat at 1 mg/kg, iv; format: ADME, organism-based; set-up: dose 1 mg/kg, route intravenous; conditions: in vivo, read-out: Vdss
Method in brief: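 Male Sprague-Dawley rats given a single iv dose, nominal 1 mg/kg, […] in DMA:PEG400:H2O (2:2:1).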

[5] = Half life in Sprague-Dawley rat at 1 mg/kg, iv; format: ADME, organism-based; set-up: dose 1 mg/kg, route intravenous; conditions: in vivo
[6] = Oral bioavailability in Sprague-Dawley rat at 1 mg/kg administered using cyclodextrin-meglumine as vehicle; format: ADME, organism-based; conditions: in vivo
[7] = Oral bioavailability in dog at 1 mg/kg administered using 0.1%tween-1%CMC as vehicle; format: ADME, organism-based, Canis lupus familiaris; conditions: in vivo
[8] = Clearance in Sprague-Dawley rat at 1 mg/kg, iv; format: ADME, organism-based; set-up: dose 1 mg/kg, route intravenous; conditions: in vivo
[9] = Oral bioavailability in rat; format: ADME, organism-based; conditions: in vivo
[10] = Solubility of the compound at pH 7.4; format: physicochemical; conditions: buffer
[11] = biological target: T2, Voltage-gated inwardly rectifying potassium channel KCNH2; test: Inhibition of human ERG expressed in CHO cells by IonworksHT assay; format: cell-based

| SMILES | Ki [1] [nM] | Ki (Histamine H1 receptor) [nM] | further results |
| --- | --- | --- | --- |
| N#Cc1cccc(S(=O)(=O)NC(=O)N2CCC(N3CCC(Oc4ccc(Cl)c(Cl)c4)CC3)CC2)c1 | 100 | 20 | – |
| CS(=O)(=O)c1cccc(C(=O)N2CC[C@@H](N3CCC(Oc4ccc(Cl)c(Cl)c4)CC3)[C@H](C(=O)O)C2)c1 | 398 | 200 | – |
| O=C(NS(=O)(=O)c1ccc(Cl)cc1)N1CCC(N2CCC(Oc3ccc(Cl)c(Cl)c3)CC2)CC1 | 7.94 | 20 | – |
| CN(C)c1ccccc1S(=O)(=O)NC(=O)N1CCC(N2CCC(Oc3ccc(Cl)c(Cl)c3)CC2)CC1 | 31.6 | 25.1 | – |
| Cc1c(Cl)ccc(OC2CCN(C3CCN(C(=O)c4cccc(S(C)(=O)=O)c4)CC3)CC2)c1Cl | 5.01 | 25.1 | – |
| O=C(O)COc1cccc(C(=O)N2CCC(N3CCC(Oc4ccc(Cl)c(Cl)c4)CC3)CC2)c1 | 251 | 100 | inhibition at 10 µM (hERG (KCNH2)): 15% |
| Cc1ccccc1S(=O)(=O)NC(=O)N1CCC(N2CCC(Oc3ccc(Cl)c(Cl)c3)CC2)CC1 | 20 | 50.1 | bioavailability [2]: 8%; IC50 [3]: > 10 µM; Vd [4]: 2.7 L/kg |
| Cc1ccc(S(=O)(=O)NC(=O)N2CCC(N3CCC(Oc4ccc(Cl)c(Cl)c4)CC3)CC2)cc1 | – | – | bioavailability [2]: 18%; half-life [5]: 162 min; bioavailability [6]: 44%; bioavailability [7]: 19%; clearance [8]: 20 mL/min/kg; Vd [4]: 2.7 L/kg |
| O=C(O)CCNc1ccccc1C(=O)N1CCC(N2CCC(Oc3ccc(Cl)c(Cl)c3)CC2)CC1 | 501 | 15.8 | – |
| CS(=O)(=O)c1cccc(C(=O)N2CCC(N3CCC(Oc4ccc(Cl)c(Cl)c4)CC3)CC2)c1 | 50.1 | 7.94 | half-life [5]: 414 min; bioavailability [9]: 50%; solubility [10]: 0.017 µM (≈ 8.7 ng/mL) |
| Cc1c(Cl)ccc(OC2CCN(C3CCN(S(=O)(=O)NC(=O)c4ccccc4)CC3)CC2)c1Cl | 12.6 | 25.1 | bioavailability [2]: 18%; half-life [5]: 96 min; IC50 [3]: 3.98 µM; clearance [8]: 17 mL/min/kg; Vd [4]: 0.9 L/kg |
| O=C(O)CCCCn1nnc(-c2ccc(C(=O)N3CCC(N4CCC(Oc5ccc(Cl)c(Cl)c5)CC4)CC3)cc2)n1 | 398 | 39.8 | – |
| Cc1ccc(S(=O)(=O)N(C)C(=O)N2CCC(N3CCC(Oc4ccc(Cl)c(Cl)c4)CC3)CC2)cc1 | 100 | 2.51 | IC50 [11]: 316 nM |
| COc1ccccc1S(=O)(=O)NC(=O)N1CCC(N2CCC(Oc3ccc(Cl)c(Cl)c3)CC2)CC1 | 25.1 | 20 | – |
| Cc1ccc(S(=O)(=O)NC(=O)N2CCC(N3CCC(Oc4ccc(Cl)c(C)c4Cl)CC3)CC2)cc1 | 0.631 | 20 | – |
| Cc1ccc(S(=O)(=O)NC(=O)N2CCC(N3CCC(Oc4ccc(Cl)cc4Cl)CC3)CC2)cc1 | 25.1 | 15.8 | – |
| COc1ccc(C(=O)NCCN2CCN(Cc3ccc(Cl)c(Cl)c3)CC2)cc1Cl | 5010 | – | – |
| O=C(NS(=O)(=O)c1ccccc1Cl)N1CCC(N2CCC(Oc3ccc(Cl)c(Cl)c3)CC2)CC1 | 5.01 | 50.1 | – |
| Cc1ccc(S(=O)(=O)NC(=O)N2CCC(N3CCC(Oc4ccc(Cl)cc4)CC3)CC2)cc1 | 126 | 126 | – |
| Cc1ccc(C(=O)N2CCC(N3CC[C@@H](Oc4ccc(Cl)c(C)c4Cl)C[C@H]3C(=O)O)CC2)cc1 | 2510 | > 5010 | – |
| O=C(O)CCCS(=O)(=O)c1cccc(C(=O)N2CCC(N3CCC(Oc4ccc(Cl)c(Cl)c4)CC3)CC2)c1 | 79.4 | 79.4 | – |

| SMILES | Ki [1] [nM] | Ki (Histamine H1 receptor) [nM] | further results |
| --- | --- | --- | --- |
| Cc1c(Cl)ccc(OC2CCN(C3CCN(C(=O)NS(=O)(=O)c4ccc(N(C)C)cc4)CC3)CC2)c1Cl | 3.16 | – | bioavailability [2]: 82%; IC50 [11]: > 20000 nM; Vd [4]: 2.3 L/kg |
| Cc1ccc(S(=O)(=O)NC(=O)N2CCC(N3CCC(Oc4ccc(F)c(F)c4)CC3)CC2)cc1 | 631 | 1000 | – |
| O=C(NS(=O)(=O)c1cccc(Cl)c1)N1CCC(N2CCC(Oc3ccc(Cl)c(Cl)c3)CC2)CC1 | 6.31 | 7.94 | – |
| O=C(NS(=O)(=O)c1ccc(F)cc1)N1CCC(N2CCC(Oc3ccc(Cl)c(Cl)c3)CC2)CC1 | 31.6 | 50.1 | – |
| Cc1ccc(S(=O)(=O)[N-]C(=O)N2CCC(N3CCC(Oc4ccc(Cl)c(Cl)c4)CC3)CC2)cc1.[Na+] | – | – | bioavailability [2]: 15%; bioavailability [7]: 97%; solubility [10]: 0.26 µM |
| O=C(NS(=O)(=O)Cc1ccccc1)N1CCC(N2CCC(Oc3ccc(Cl)c(Cl)c3)CC2)CC1 | 158 | 50.1 | – |
| O=C(NS(=O)(=O)N1CCC(N2CCC(Oc3ccc(Cl)c(Cl)c3)CC2)CC1)c1ccccc1 | 79.4 | 100 | bioavailability [2]: 100%; Vd [4]: 0.5 L/kg |
| Cc1ccc(C(=O)N2CCC(N3CC[C@H](Oc4ccc(Cl)c(C)c4Cl)C[C@@H]3C(=O)O)CC2)cc1 | 631 | > 6310 | – |
| O=C(c1c[nH]c(=O)c2ccccc12)N1CCC(N2CCC(Oc3ccc(Cl)c(Cl)c3)CC2)CC1 | 10 | 25.1 | half-life [5]: 252 min; bioavailability [9]: 50% |
| O=C(O)c1cccc(C(=O)N2CCC(N3CCC(Oc4ccc(Cl)c(Cl)c4)CC3)CC2)c1 | 200 | 126 | IC50 [3]: > 10 µM |
| Cc1ccc(S(=O)(=O)NC(=O)N2CCC(N3CCC(Oc4ccc(Cl)cc4C)CC3)CC2)cc1 | 7.94 | 25.1 | bioavailability [2]: 6%; half-life [5]: 54 min; IC50 [3]: > 10 µM; clearance [8]: 27 mL/min/kg; Vd [4]: 1.4 L/kg |
| O=C(NS(=O)(=O)c1ccccc1)N1CCC(N2CCC(Oc3ccc(Cl)c(Cl)c3)CC2)CC1 | 15.8 | 31.6 | IC50 [3]: 10 µM |
| O=C(O)c1ccccc1C(=O)N1CCC(N2CCC(Oc3ccc(Cl)c(Cl)c3)CC2)CC1 | 251 | 25.1 | – |
| O=C(c1ccc(-c2nc(=O)o[nH]2)cc1)N1CCC(N2CCC(Oc3ccc(Cl)c(Cl)c3)CC2)CC1 | 316 | 15.8 | – |
| O=C(c1ccc(-c2nn[nH]n2)cc1)N1CCC(N2CCC(Oc3ccc(Cl)c(Cl)c3)CC2)CC1 | 200 | 31.6 | – |
| COc1ccc(S(=O)(=O)NC(=O)N2CCC(N3CCC(Oc4ccc(Cl)c(Cl)c4)CC3)CC2)cc1 | 39.8 | 20 | bioavailability [2]: 4% |
| COc1cccc(C(=O)NCCN2CCC(Oc3ccc(Cl)c(Cl)c3)CC2)c1 | 100 | – | half-life [5]: 108 min |
| Cc1cccc(S(=O)(=O)NC(=O)N2CCC(N3CCC(Oc4ccc(Cl)c(Cl)c4)CC3)CC2)c1 | 126 | 31.6 | – |
| CN(C)c1ccc(S(=O)(=O)NC(=O)N2CCC(N3CCC(Oc4ccc(Cl)c(Cl)c4)CC3)CC2)cc1 | 50.1 | 20 | – |
| O=C(NS(=O)(=O)c1cccc(C(F)(F)F)c1)N1CCC(N2CCC(Oc3ccc(Cl)c(Cl)c3)CC2)CC1 | 31.6 | 39.8 | – |
